Mdm2 MdmX PPI – human Mdm2/MdmX binding inhibition; O15151+Q00987; SaOS-2 split-luciferase Mdm2/MdmX complementation, luminescence; inhibition, % at 8 µM; 330,000 tested, 3% active;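 active = inhibition of at least 50% at 8 µM in the primary screen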
Lmaj promast – Leishmania major promastigote growth inhibition; inhibition, % at 10 µM; Leishmania major promastigotes, resazurin fluorescence viability; 200,000 tested, 9% active; AID 1063; in the data active = inhibition above about 50%;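 note: promastigotes grown with compound for 44 hours at 28 °C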
T cruzi inh – T. cruzi replication inhibition | T. cruzi beta-gal in NIH3T3, luminescence, 90 h | inhibition, % (test concentration not listed) | 300,000 tested, 1.4% active | AID 1885;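 active = mean inhibition across valid replicates above about 55%, limit read from the data; inconclusive = mean below that limit but half or more replicates reach it; inactive = mean below it, under half of replicates reach it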;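 note: signal also drops with host cell toxicity which is not excluded here; 0% = plate median of DMSO wells and 100% = zero luminescence signal; higher percent means less beta-gal luminescence so fewer parasites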
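Incubation – ≥90 h infection period, 3 h prior cell attachment · System – NIH/3T3 fibroblasts plus reporter T. cruzi · Doses – compound pinned at 50 nL/well, DMSO · Read-out basis – percent inhibition of parasite-derived β-gal signal · Signal – luminescent β-galactosidase signal after 60 min lysis · Also added – 5000 T. cruzi trypomastigotes/well · Medium – Low-serum DMEM with 2% FBS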
CSC inhib – blocks cancer stem cells; cancer stem cell-like cells viability, luminescence; inhibition, % at 7.5 µM; 300,000 tested, 1.1% active; AID 2717; in the data active = inhibition above about 75%; inconclusive = no clear call, values can overlap the other calls; tested in HMLE shEcad cells
SKKanGAS inh – SKKanGAS growth inhibition | S. pyogenes SKKanGAS, kanamycin growth, BacTiter-Glo, 6 h | inhibition, % at 7.5 µM | 300,000 tested, 1.3% active;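 active = mean replicate score, as percent of positive control median, at least 50; inconclusive = mean below 50 but one replicate at or above 50; inactive = mean and every replicate below 50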;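 note: strain carries kanamycin resistance gene driven by streptokinase promoter and grows in 40 µg/ml kanamycin; loss of luminescence reflects streptokinase promoter inhibition or plain growth inhibition; 0% = median of DMSO wells and 100% = positive control at its reference dose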
Beta cell apopt – blocks beta cell apoptosis; INS-1E cytokine-induced death, ATP luminescence, 48 h; percent of positive-control rescue, neutral wells zero; protection from apoptosis, % (concentration not given with the values); 300,000 tested, 0.8% active; AID 435005;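 active = Every replicate reaches about 75%, or at least half do and their mean reaches it too, limit read from the data; inconclusive = At least half of replicates reach the limit but their mean does not; inactive = Under half of replicates reach the limit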;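 note: 0% = cytokine-treated negative control wells and 100% = positive control rescue; higher means more ATP so stronger rescue from cytokine killing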
An asterisk follows results filed as active; ? = inconclusive; . = not tested or not shown. An excerpt weighted towards active compounds, which were near 9.4% of everything screened.

SMILES	Mdm2 MdmX PPI	Lmaj promast	T cruzi inh	CSC inhib	SKKanGAS inh	Beta cell apopt
CC(C)(CCl)C(=O)Nc1ccnc(-c2ccncc2)n1	2.4	2.2	7.1	-10.4	2.9	2.5
COc1ccc(O)c(C(=O)c2cc(SCC(=O)O)c3nc4sc5c(c4c(=O)n3c2)CCCC5)c1	22.2	.	-2.6	26.9	51.5*	-2.1
Cn1c(C(=O)N2CCN(c3ccc(Cl)cc3)CC2)cc2c(=O)[nH]c3ccccc3c21	25.2	12.5	29.7	10.8	22.4	-7.1
CCCC(C)NC(=O)COc1ccc(S(=O)(=O)N2CCCC2)cc1 (stereo not given)	18.7	-2.4	2.5	-11.0	-0.8	.
O=C(NCc1ccccc1)C(c1ccccc1F)N(C(=O)c1csnn1)C1CCCC1 (stereo not given)	11.4	.	18.5	-11.4	-0.6	-0.4
CCOc1ccccc1N1CCN(c2ncnc3scc(-c4ccc(OC)cc4)c23)CC1	49.3	.	60.7*	6.9	35.5	4.3
O=S(=O)(Nc1ccc2cn[nH]c2c1)c1ccc(Cl)s1	-2.9	2.0	-19.7	4.1	4.0	-2.1
CCn1c(=O)cc(SCC(=O)Nc2ccc(Cl)cc2)c2ccccc21	31.0	7.2	14.6	-4.2	12.0	.
COc1ccc(OC)c(NC(=O)COc2ccc3c(c2)CCC3)c1	9.5	.	.	.	.	-6.2
COc1cccc(NC(=O)CN(C)CC(=O)Nc2ccc3c(c2)OCO3)c1	19.3	.	.	-4.8	.	-2.3
Cc1onc(-c2ccccc2Cl)c1C(=O)N(Cc1nc(-c2ccccc2)no1)C1CCCCC1	29.5	53.9*	21.8	.	9.6	4.4
Cc1cccc(COc2ccc(/C=N/NC(=O)c3nnn(-c4nonc4N)c3C)cc2)c1	5.2	.	0.3	-11.8	-2.9	-7.2
COC(=O)Nc1ccc2c(c1)N(C(=O)CCN1CCN3CCCC3C1)c1ccccc1S2 (stereo not given)	18.5	70.7*	53.3	-14.5	6.3	.
Cc1cccnc1Nc1nc(-c2ccc(O)cc2)cs1	-170.9	99.4*	19.5	32.1	-20.1	-0.4
O=C(Nc1nc2ccccc2s1)c1cccc(S(=O)(=O)N2CCc3ccccc32)c1	1.4	.	26.1	44.7	33.9	18.2
COc1cc(CN2CCC(C(=O)N3CCN(c4ccccc4F)CC3)CC2)ccc1O	-12.8	62.8*	-5.4	9.1	-4.1	15.9
CCn1c(SCC(=O)c2ccc(NC(C)=O)c(OC)c2)nnc1-c1ccc(NS(C)(=O)=O)cc1	-5.7	63.6*	7.4	-9.3	-3.8	-6.6
Cn1c(C(=O)NCCCN2CCN(c3ccccc3F)CC2)cc2c(=O)[nH]c3ccccc3c21	37.2	6.0	14.3	2.4	0.2	2.9
CCc1c(C)nc(Nc2nc(C)c3cc(OC)ccc3n2)[nH]c1=O	20.1	98.4*	8.9	-5.1	-1.7	11.1
CCOC(=O)c1ccc(NC(=O)Nc2ccc(F)cc2)cc1	-5.7	96.0*	-9.0	19.1	0.1	5.5
CC1=C(CO)C(=O)OC([C@@H](C)C2CC[C@H]3C4C[C@H]5O[C@]56[C@@H](O)C=CC(=O)[C@]6(C)C4CC[C@]23C)C1 (stereo not given in full)	.	.	43.4	99.1*	1.8	108.6*
OCCNCCCCCOc1ccc(F)cc1	6.5	97.1*	5.4	5.6	-1.0	-0.9
O=C(NC1CCCC1)c1n[nH]c2ccccc12	-44.3	-1.1	-28.2	-6.9	-15.5	-3.2
CCCCCc1cc(=O)oc2c(C(CCN3CCN(c4ccccc4)CC3)c3ccc4c(c3)OCO4)c(OC)cc(OC)c12 (stereo not given)	45.6	.	34.5	13.6	16.2	7.0
Cn1cc(CN2CCC[C@H]2CO)c(-c2cccc(Cl)c2)n1	19.1	-7.8	-3.5	0.9	-3.9	-2.6
SMILES	Mdm2 MdmX PPI	Lmaj promast	T cruzi inh	CSC inhib	SKKanGAS inh	Beta cell apopt
COc1ccc(N2Cc3ccccc3C2=O)cc1	-74.4	.	-9.9	34.4	13.3	30.4
O=C(CSc1ccccc1)NCC1(N2CCCCC2)CCCCC1	12.8	.	1.3	-1.8	-7.2	-6.6
CCOC(=O)N1CCC(NCCNC(=O)c2ccccc2Cl)CC1	-2.3	83.9*	8.7	-15.1	5.5	-5.1
Cc1ccccc1C(=O)N1CCN(c2ccc(NC(=O)c3ccc4c(c3)OCO4)cc2)CC1	21.8	24.0	11.8	77.0*	8.8	4.3
OC(CNCc1ccc(Cl)cc1)(c1ccccc1)c1ccc(F)cc1 (stereo not given)	5.7	17.4	31.0	-8.6	-10.3	-1.7
CC(c1cccs1)N(Cc1ccco1)C(=O)Nc1ccc(Cl)c(Cl)c1 (stereo not given)	8.4	24.5	46.6	34.5	26.7	-0.6
Cc1cccc(-n2c(SCc3ccc(C#N)cc3)nnc2-c2c[nH]c3ccccc23)c1	32.5	97.8*	29.9	5.1	24.7	13.7
Cc1cccc(OCC(=O)Nc2ccccc2N2CCCCC2)c1C	8.9	.	40.6	-7.2	70.4*	6.0
O=S(=O)(c1ccccc1)c1cnc(-c2ccccc2)nc1N1CCCCC1	32.6	23.6	20.3	10.9	14.4	-5.5
CCC(=O)c1ccc(OCC(O)CN(C)C2CCCCC2)cc1 (stereo not given)	14.8	91.8*	12.5	24.3	-6.4	1.1
O=C(CNc1cc(S(=O)(=O)N2CCCC2)ccc1OCC(F)(F)F)Nc1cccc(C(F)(F)F)c1	3.8	95.1*	6.3	-1.2	-4.5	34.5
O=c1cc(CN2CCN(c3ccccc3F)CC2)c2cc(O)c(-c3ccccc3)cc2o1	2.9	-2.0	8.5	-3.7	-1.3	-3.7
Cn1cc(C(=O)c2ccc(Cl)cc2Cl)cc1C(=O)N/N=C(\N)COc1ccc(F)cc1	37.5	5.6	8.6	14.5	25.1	8.9
O=C(CCC(=O)NC1CCCCC1)Nc1cccnc1	-21.2	.	-0.9	-5.4	-2.4	2.2
CC(C)C(=O)N1CCN(c2ccc(NC(=O)c3ccc([N+](=O)[O-])o3)cc2Cl)CC1	.	100.7*	.	.	.	.
C/C(=N\NC(=O)c1nnn(-c2nonc2N)c1CN(C)c1ccccc1)c1cccs1	-11.1	.	9.4	0.5	-2.9	-5.7
CCN(CC)CCN(Cc1cc2ccc(C)cc2[nH]c1=O)C(=O)Nc1ccc(Cl)cc1	19.7	63.3*	40.3	-3.3	-9.0	-1.7
CCOC(=O)C1(CCOC)CCN(Cc2ccc(C3CCCCO3)s2)CC1 (stereo not given)	17.8	11.6	-12.7	-7.2	-1.6	-0.1
N/C(Cc1nc(-c2ccc(Cl)cc2)cs1)=N/O	-41.6	.	44.3	.	-14.6	.
COc1cc(OC)nc(-n2ncc(Br)c(Br)c2=O)n1	.	100.3*	.	106.6*	.	99.2*
CCOc1ccccc1NC(=S)N(Cc1cc2ccc(C)cc2[nH]c1=O)CC1CCCN1CC (stereo not given)	28.9	8.7	-3.9	-7.5	6.5	-4.5
Cc1nn(Cc2ccc([N+](=O)[O-])cc2)c(=O)n1-c1cccc(Cl)c1	0.1	-7.9	-7.5	-0.8	-1.5	1.9
C[C@@H](C(=O)NC1CCN(Cc2ccccc2)CC1)N1C(=O)N2CCc3c([nH]c4ccccc34)[C@@]2(C)C1=O	11.2	.	59.2*	-3.3	1.3	8.3
O=C(Cc1ccccc1)NNc1c2ccccc2nc2ccccc12	8.5	31.2	12.4	-18.8	28.3	3.7
CSc1nc(N)nc2c1ncn2CC(=O)N1CCN(Cc2c(C)cc(C)cc2C)CC1	43.0	.	.	.	.	100.4*
Cc1ccccc1NC(=O)N1CCC(NC(=O)C2CCCCC2)CC1	11.5	.	2.0	11.5	-2.0	-0.6
